Assays:
Type in all cases: functional
[1] = tested on: NCI-H460; assay: Anticancer activity against human NCI-H460 cells assessed as cell growth at 100 uM after 48 hrs by sulforhodamine B assay; settings: NCI-H460, 48 h, read-out: Activity
[2] = tested on: MCF7; assay: Anticancer activity against human MCF7 cells assessed as cell growth at 100 uM after 48 hrs by sulforhodamine B assay; settings: MCF7, 48 h, read-out: Activity
[3] = tested on: SF-268; assay: Anticancer activity against human SF268 cells assessed as cell growth at 100 uM after 48 hrs by sulforhodamine B assay; settings: SF-268, 48 h, read-out: Activity
[4] = tested on: HOP-62; assay: Growth inhibition of human HOP62 cells after 48 hrs by sulforhodamine B assay; settings: HOP-62, 48 h
Procedure, shortened: (§1)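 NCI 60-human-tumor-cell-line panel, with compounds tested over a 5-log dose range. Values are taken from dose-response curves as log10 molar concentrations: GI50 is 50% net growth inhibition, TGI is total growth inhibition, and LC50 is 50% net cell death.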

[5] = tested on: NCI-H322M; assay: Growth inhibition of human NCI-H322M cells after 48 hrs by sulforhodamine B assay; procedure, shortened: as §1
[6] = tested on: NCI-H460; assay: Growth inhibition of human NCI-H460 cells after 48 hrs by sulforhodamine B assay; settings: NCI-H460, 48 h; procedure, shortened: as §1
[7] = tested on: NCI-H522; assay: Growth inhibition of human NCI-H522 cells after 48 hrs by sulforhodamine B assay; settings: NCI-H522, 48 h; procedure, shortened: as §1
[8] = tested on: COLO 205; assay: Growth inhibition of human COLO205 cells after 48 hrs by sulforhodamine B assay; settings: COLO 205, 48 h; procedure, shortened: as §1
[9] = tested on: KM12; assay: Growth inhibition of human KM12 cells after 48 hrs by sulforhodamine B assay; settings: KM12, 48 h; procedure, shortened: as §1
[10] = tested on: SF-268; assay: Growth inhibition of human SF268 cells after 48 hrs by sulforhodamine B assay; settings: SF-268, 48 h; procedure, shortened: as §1
[11] = tested on: SF-295; assay: Growth inhibition of human SF295 cells after 48 hrs by sulforhodamine B assay; settings: SF-295, 48 h; procedure, shortened: as §1
[12] = tested on: SNB-19; assay: Growth inhibition of human SNB19 cells after 48 hrs by sulforhodamine B assay; settings: SNB-19, 48 h
Procedure, shortened: (§2)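 Run in the NCI 60-human-tumour-cell-line panel, tested over a 5-log dose range. Dose–response curves gave three values per cell line, each as a log10 molar concentration: GI50 (50% inhibition of net cell growth), TGI (total inhibition of net growth) and LC50 (50% net cell death). The mean graph midpoint is the arithmetic mean over all lines, with insensitive lines entered at the highest concentration tested.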

[13] = tested on: U-251; assay: Growth inhibition of human U251 cells after 48 hrs by sulforhodamine B assay; settings: U-251, 48 h; procedure, shortened: as §2
[14] = tested on: SK-MEL-5; assay: Growth inhibition of human SK-MEL-5 cells after 48 hrs by sulforhodamine B assay; settings: SK-MEL-5, 48 h; procedure, shortened: as §1
[15] = tested on: UACC-257; assay: Growth inhibition of human UACC257 cells after 48 hrs by sulforhodamine B assay; settings: UACC-257, 48 h; procedure, shortened: as §2
[16] = tested on: IGROV-1; assay: Growth inhibition of human IGROV1 cells after 48 hrs by sulforhodamine B assay; settings: IGROV-1, 48 h; procedure, shortened: as §1
[17] = tested on: OVCAR-3; assay: Growth inhibition of human OVCAR-3 cells after 48 hrs by sulforhodamine B assay; settings: OVCAR-3, 48 h; procedure, shortened: as §1
[18] = tested on: OVCAR-4; assay: Growth inhibition of human OVCAR4 cells after 48 hrs by sulforhodamine B assay; settings: OVCAR-4, 48 h; procedure, shortened: as §1
[19] = tested on: OVCAR-5; assay: Growth inhibition of human OVCAR5 cells after 48 hrs by sulforhodamine B assay; settings: OVCAR-5, 48 h; procedure, shortened: as §1
[20] = tested on: OVCAR-8; assay: Growth inhibition of human OVCAR8 cells after 48 hrs by sulforhodamine B assay; settings: OVCAR-8, 48 h; procedure, shortened: as §1
[21] = tested on: SK-OV-3; assay: Growth inhibition of human SKOV3 cells after 48 hrs by sulforhodamine B assay; settings: SK-OV-3, 48 h; procedure, shortened: as §1
[22] = tested on: 786-0; assay: Growth inhibition of human 786-0 cells after 48 hrs by sulforhodamine B assay; settings: 786-0, 48 h; procedure, shortened: as §1
[23] = tested on: CAKI-1; assay: Growth inhibition of human Caki1 cells after 48 hrs by sulforhodamine B assay; settings: CAKI-1, 48 h; procedure, shortened: as §1
[24] = tested on: TK-10; assay: Growth inhibition of human TK10 cells after 48 hrs by sulforhodamine B assay; settings: TK-10, 48 h; procedure, shortened: as §2
[25] = tested on: UO-31; assay: Growth inhibition of human UO31 cells after 48 hrs by sulforhodamine B assay; settings: UO-31, 48 h; procedure, shortened: as §2
[26] = tested on: PC-3; assay: Growth inhibition of human PC3 cells after 48 hrs by sulforhodamine B assay; settings: PC-3, 48 h; procedure, shortened: as §1
[27] = tested on: MDA-MB-231; assay: Growth inhibition of human MDA-MB-231 cells after 48 hrs by sulforhodamine B assay; settings: MDA-MB-231, 48 h; procedure, shortened: as §1
[28] = Growth inhibition of human Hs 578T cells after 48 hrs by sulforhodamine B assay; procedure, shortened: as §1
[29] = tested on: MDA-MB-435; assay: Growth inhibition of human MDA-MB-435 cells after 48 hrs by sulforhodamine B assay; settings: MDA-MB-435, 48 h; procedure, shortened: as §1
[30] = tested on: MCF7; assay: Growth inhibition of human MCF7 cells after 48 hrs by sulforhodamine B assay; settings: MCF7, 48 h; procedure, shortened: as §1
[31] = read-out: pLC50 (the source's name) (converted)

Compound `Nc1cc(N)c2nc(-c3ccccc3)c(Sc3ccc(Cl)c(Cl)c3)nc2c1` has a growth at 100 µM [1] of 0%, a growth at 100 µM [2] of 12% and a growth at 100 µM [3] of 11%. For the same compound, the GI50 [4] was 12.3 µM, the LC50 [4] was > 100 µM and the TGI ([4]; read-out: pTGI (converted)) was 77.6 µM. The GI50 [5] was 7.08 µM, the LC50 [5] was > 100 µM and the TGI ([5]; read-out: pTGI (converted)) was 35.5 µM. The GI50 [6] was 10.5 µM, the LC50 (50% net cell kill) [6] was > 100 µM and the TGI ([6]; read-out: pTGI (converted)) was 33.9 µM. For the same compound, the GI50 [7] was 7.59 µM, the LC50 [7] was > 100 µM and the TGI ([7]; read-out: pTGI (converted)) was 33.9 µM. The GI50 [8] was 10.7 µM, the LC50 (50% net cell kill) [8] was > 100 µM and the TGI ([8]; read-out: pTGI (converted)) was 33.9 µM. The GI50 [9] was 11.2 µM, the LC50 (50% net cell kill) [9] was > 100 µM and the TGI ([9]; read-out: pTGI (converted)) was > 100 µM. For the same compound, the GI50 [10] was 13.8 µM, the LC50 [10] was > 100 µM and the TGI ([10]; read-out: pTGI (converted)) was 51.3 µM. For the same compound, the GI50 [11] was 17.8 µM, the LC50 (50% net cell kill) [11] was > 100 µM and the TGI ([11]; read-out: pTGI (converted)) was 60.3 µM. For the same compound, the GI50 [12] was 17 µM, the LC50 [12] was > 100 µM and the TGI ([12]; read-out: pTGI (converted)) was 57.5 µM. The GI50 [13] was 10.2 µM, the LC50 (50% net cell kill) [13] was > 100 µM and the TGI ([13]; read-out: pTGI (converted)) was > 100 µM. The GI50 [14] was 21.4 µM, the CC50 [14, 31] was > 100 µM and the TGI ([14]; read-out: pTGI (converted)) was 95.5 µM. For the same compound, the GI50 [15] was 17.8 µM, the CC50 [15, 31] was > 100 µM and the TGI ([15]; read-out: pTGI (converted)) was 58.9 µM. The GI50 [16] was 2950 nM, the CC50 [16, 31] was > 100 µM and the TGI ([16]; read-out: pTGI (converted)) was 27.5 µM. The GI50 [17] was 11.7 µM, the CC50 [17, 31] was > 100 µM and the TGI ([17]; read-out: pTGI (converted)) was 46.8 µM. For the same compound, the GI50 [18] was 20 µM, the CC50 [18, 31] was > 100 µM and the TGI ([18]; read-out: pTGI (converted)) was > 100 µM. It also gave a GI50 [19] of 38.9 µM, a CC50 [19, 31] of 91.2 µM and a TGI ([19]; read-out: pTGI (converted)) of 58.9 µM. The GI50 [20] was 24.5 µM, the CC50 [20, 31] was > 100 µM and the TGI ([20]; read-out: pTGI (converted)) was > 100 µM. For the same compound, the GI50 [21] was 14.8 µM, the CC50 [21, 31] was > 100 µM and the TGI ([21]; read-out: pTGI (converted)) was 39.8 µM. For the same compound, the GI50 [22] was 23.4 µM, the CC50 [22, 31] was > 100 µM and the TGI ([22]; read-out: pTGI (converted)) was 61.7 µM. The GI50 [23] was 15.1 µM, the CC50 [23, 31] was 89.1 µM and the TGI ([23]; read-out: pTGI (converted)) was 37.2 µM. The GI50 [24] was 5.89 µM, the CC50 [24, 31] was 53.7 µM and the TGI ([24]; read-out: pTGI (converted)) was 20 µM. The GI50 [25] was 3.8 µM, the CC50 [25, 31] was > 100 µM and the TGI ([25]; read-out: pTGI (converted)) was > 100 µM. For the same compound, the GI50 [26] was 3.47 µM, the CC50 [26, 31] was > 100 µM and the TGI ([26]; read-out: pTGI (converted)) was 15.5 µM. The GI50 [27] was 16.6 µM, the CC50 [27, 31] was > 100 µM and the TGI ([27]; read-out: pTGI (converted)) was 53.7 µM. For the same compound, the GI50 [28] was 30.2 µM, the CC50 [28, 31] was > 100 µM and the TGI ([28]; read-out: pTGI (converted)) was > 100 µM. The GI50 [29] was 18.2 µM, the CC50 [29, 31] was > 100 µM and the TGI ([29]; read-out: pTGI (converted)) was 60.3 µM. For the same compound, the GI50 [30] was 5.25 µM, the CC50 [30, 31] was > 100 µM and the TGI ([30]; read-out: pTGI (converted)) was 38 µM.
